Laboratory results published in ChEMBL document CHEMBL3875163, “Novel urea and bis-urea primaquine derivatives with hydroxyphenyl or halogenphenyl substituents: Synthesis and biological evaluation” (Eur J Med Chem, 2016).
Converted amounts (≈) assume the structure as drawn.

Key:
Candida albicans = assay: Antifungal activity against Candida albicans ATCC 90028 after 18 hrs by serial microdilution broth assay; type: functional; details: ATCC 90028, 18 h
Procedure, shortened: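 Yeast microdilution in RPMI 1640 with glutamine plus 2% glucose, 1000 to 0.78125 µg/ml from 10 mg/ml DMSO stocks. Growth read with XTT (10 mg/ml) mixed 7:1 with menadione (1 mg/ml in acetone), absorbance at 540 nm. MIC taken as lowest concentration giving 50% growth inhibition versus untreated cells; tests in duplicate.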

Glycine max = assay: Inhibition of soybean LOX assessed as reduction in conversion of sodium linoleate to 13-hydroperoxylinoleic acid at 1 x 10^-4 M relative to control
Procedure, shortened: (§1)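 Soybean lipoxygenase incubated at room temperature with sodium linoleate (0.1 mM) and test compound (DMSO stocks); formation of 13-hydroperoxylinoleic acid read at 234 nm. Single-point screening at 1 × 10^-4 M; IC50 from several concentrations. At least triplicate.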

[1] = Antioxidant activity assessed as DPPH radical scavenging activity at 100 uM after 20 mins relative to control; type: functional
Procedure, shortened: (§2)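 Compound in DMSO added to DPPH in absolute ethanol, 0.1 mM final; absorbance at 517 nm after 20 and 60 min at room temperature. At least triplicate.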

[2] = Antioxidant activity assessed as DPPH radical scavenging activity at 100 uM after 60 mins relative to control; type: functional; procedure, shortened: as §2
[3] = Inhibition of soybean LOX assessed as reduction in conversion of sodium linoleate to 13-hydroperoxylinoleic acid; design: species or system Glycine max; procedure, shortened: as §1
[4] = Growth inhibition of human NCI-H460 cells after 72 hrs by MTT assay; type: functional, cell-based; details: NCI-H460, 72 h
Procedure, shortened: (§3)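 Modified NCI DTP protocol: cells in DMEM with 10% FBS, 2 mM glutamine, antibiotics, 37 °C, 5% CO2; seeded 1 × 10^4 to 3 × 10^4 cells/ml on day 0, exposed to five 10-fold dilutions (10^-8 to 10^-4 M) for 72 h; solvent control. MTT read-out; quadruplicate points in three experiments; IC50 by linear regression of growth percentages bracketing 50%.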

[5] = Antioxidant activity assessed as inhibition of AAPH-induced linoleic acid lipid peroxidation at 1 x 10^-4 M by UV-absorbance method relative to control; type: functional
Procedure, shortened: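 Linoleic acid peroxidation: 16 mM sodium linoleate dispersion in 0.05 M phosphate buffer pH 7.4 at 37 °C under air, initiated by AAPH (40 mM solution); compound at 1 × 10^-4 M; oxidation followed at 234 nm. At least triplicate.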

[6] = Growth inhibition of human CEM cells after 72 hrs by MTT assay; type: functional, cell-based; details: CCRF-CEM
[7] = Growth inhibition of human MCF7 cells after 72 hrs by MTT assay; type: functional, cell-based; details: MCF7, 72 h; procedure, shortened: as §3
[8] = Growth inhibition of human MIAPaCa2 cells after 72 hrs by MTT assay; type: functional, cell-based; details: MIA PaCa-2, 72 h
[9] = Growth inhibition of human HeLa cells after 72 hrs by MTT assay; type: functional, cell-based
[10] = Growth inhibition of mouse L1210 cells after 72 hrs by MTT assay; type: functional, cell-based; details: L1210, 72 h
[11] = Growth inhibition of human Molt4/C8 cells after 72 hrs by MTT assay; type: functional, cell-based; details: MOLT-4, 72 h
[12] = Growth inhibition of human SW620 cells after 72 hrs by MTT assay; type: functional, cell-based; details: SW-620, 72 h; procedure, shortened: as §3
Escherichia coli = assay: Antibacterial activity against Escherichia coli ATCC 10535 after 18 hrs by serial microdilution broth assay; type: functional; details: ATCC 10535, 18 h
Procedure, shortened: (§4)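 Broth microdilution MIC per EUCAST for aerobic bacteria in Mueller-Hinton broth, serial dilution 1000 to 0.78125 µg/ml from 10 mg/ml DMSO stocks. Inoculum from trypticase soy broth cultures (18 h, 37 °C), set to 0.5 McFarland in PBS pH 7.4, diluted 1:10. 18 h aerobic incubation at 35 °C in dark, then TTC 0.5 mg/ml for 3 h, HCl-isopropanol, A490. MIC = lowest concentration giving 50% inhibition versus untreated; duplicates.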

Staphylococcus aureus [13] = assay: Antibacterial activity against methicillin resistant Staphylococcus aureus MFBF 10679 after 18 hrs by serial microdilution broth assay; type: functional; details: MFBF 10679, 18 h
Procedure, shortened: (§5)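 EUCAST-based broth microdilution in Mueller-Hinton broth. Glycerol stock cultures grown in trypticase soy broth 18 h at 37 °C; inoculum in PBS pH 7.4 at 0.5 McFarland, diluted 1:10 in broth. Compounds from DMSO stocks, 1000 to 0.78125 µg/ml; 18 h aerobic, 35 °C, dark. TTC 0.5 mg/ml added, 3 h, then HCl/isopropanol, A490. MIC = lowest concentration giving 50% inhibition vs untreated; duplicates, averaged.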

Bacillus cereus = assay: Antibacterial activity against Bacillus cereus ATCC 11778 after 18 hrs by serial microdilution broth assay; type: functional; details: ATCC 11778, 18 h; procedure, shortened: as §4
Pseudomonas aeruginosa [14] = assay: Antibacterial activity against Pseudomonas aeruginosa ATCC 27853 after 18 hrs by serial microdilution broth assay; type: functional; details: ATCC 27853, 18 h; procedure, shortened: as §4
Enterococcus faecalis [15] = assay: Antibacterial activity against vancomycin susceptible Enterococcus faecalis ATCC 29212 after 18 hrs by serial microdilution broth assay; type: functional; details: ATCC 29212, 18 h; procedure, shortened: as §4
Staphylococcus aureus [16] = assay: Antibacterial activity against Staphylococcus aureus ATCC 6538 after 18 hrs by serial microdilution broth assay; type: functional; details: ATCC 6538, 18 h; procedure, shortened: as §4
Pseudomonas aeruginosa [17] = assay: Antibacterial activity against multi-drug resistant Pseudomonas aeruginosa MFBF after 18 hrs by serial microdilution broth assay; type: functional; procedure, shortened: as §5
Pseudomonas aeruginosa [18] = assay: Antibacterial activity against Pseudomonas aeruginosa ATCC 9027 after 18 hrs by serial microdilution broth assay; type: functional; details: ATCC 9027, 18 h; procedure, shortened: as §5
Bacillus pumilus = assay: Antibacterial activity against Bacillus pumilus NCTC 8241 after 18 hrs by serial microdilution broth assay; type: functional; details: NCTC 8241, 18 h; procedure, shortened: as §4
Staphylococcus aureus [19] = assay: Antibacterial activity against methicillin sensitive Staphylococcus aureus ATCC 25213 after 18 hrs by serial microdilution broth assay; type: functional; details: ATCC 25213, 18 h; procedure, shortened: as §4
Staphylococcus aureus [20] = assay: Antibacterial activity against methicillin resistant Staphylococcus aureus MFBF 10682 after 18 hrs by serial microdilution broth assay; type: functional; details: MFBF 10682, 18 h; procedure, shortened: as §5
Bacillus spizizenii = assay: Antibacterial activity against Bacillus subtilis ATCC 6633 after 18 hrs by serial microdilution broth assay; type: functional; details: ATCC 6633, 18 h; procedure, shortened: as §4
Staphylococcus aureus [21] = assay: Antibacterial activity against methicillin sensitive Staphylococcus aureus ATCC 25923 after 18 hrs by serial microdilution broth assay; type: functional; details: ATCC 25923, 18 h; procedure, shortened: as §5
Enterococcus faecalis [22] = assay: Antibacterial activity against vancomycin resistant Enterococcus faecalis MFBF 11419 after 18 hrs by serial microdilution broth assay; type: functional; details: MFBF 11419, 18 h; procedure, shortened: as §5

| SMILES | inhibition (Glycine max) [%] | Activity [1] [%] | Activity [2] [%] | IC50 [4] [µM] | inhibition [5] [%] | IC50 [6] [µM] | IC50 [7] [µM] | IC50 [8] [µM] | IC50 [9] [µM] | IC50 [10] [µM] | IC50 [11] [µM] | IC50 [12] [µM] | other results |
| --- | --- | --- | --- | --- | --- | --- | --- | --- | --- | --- | --- | --- | --- |
| C[C@@H](c1ncncc1F)[C@](O)(Cn1cncn1)c1ccc(F)cc1F [VORICONAZOLE] | – | – | – | – | – | – | – | – | – | – | – | – | MIC50 (Candida albicans): 0.5 µg/mL (≈ 1.43 µM) |
| CC(Cc1ccc(O)c(O)c1)C(C)Cc1ccc(O)c(O)c1 (configuration not stated) [NORDIHYDROGUAIARETIC ACID] | 83 | 83 | 97 | – | – | – | – | – | – | – | – | – | IC50 [3]: 4.5 µM |
| COc1cc(NC(C)CCCNC(=O)NNC(=O)Nc2ccc(C(F)(F)F)cc2)c2ncccc2c1 (configuration not stated) | 55.8 | 99 | 96.1 | 12 | 75.3 | 18 | 0.1 | 19 | 15 | 18 | 24 | 12 | IC50 [3]: 85 µM |
| CN(C)[C@@H]1C(O)=C(C(N)=O)C(=O)[C@@]2(O)C(O)=C3C(=O)c4c(O)cccc4[C@@](C)(O)[C@H]3C[C@@H]12 [TETRACYCLINE] | – | – | – | – | – | – | – | – | – | – | – | – | MIC50 (Escherichia coli): 2.5 µg/mL (≈ 5.63 µM); MIC50 (Staphylococcus aureus [13]): 0.312 µg/mL (≈ 0.702 µM); MIC50 (Bacillus cereus): 0.312 µg/mL (≈ 0.702 µM); MIC50 (Pseudomonas aeruginosa [14]): 3 µg/mL (≈ 6.75 µM); MIC50 (Enterococcus faecalis [15]): 0.312 µg/mL (≈ 0.702 µM); MIC50 (Staphylococcus aureus [16]): 0.15 µg/mL (≈ 0.338 µM); MIC50 (Pseudomonas aeruginosa [17]): > 128 µg/mL; MIC50 (Pseudomonas aeruginosa [18]): 3 µg/mL (≈ 6.75 µM); MIC50 (Bacillus pumilus): 0.156 µg/mL (≈ 0.351 µM); MIC50 (Staphylococcus aureus [19]): 0.156 µg/mL (≈ 0.351 µM); MIC50 (Staphylococcus aureus [20]): 0.312 µg/mL (≈ 0.702 µM); MIC50 (Bacillus spizizenii): 0.312 µg/mL (≈ 0.702 µM); MIC50 (Staphylococcus aureus [21]): 0.312 µg/mL (≈ 0.702 µM); MIC50 (Enterococcus faecalis [22]): > 128 µg/mL |
| COc1cc(NC(C)CCCN)c2ncccc2c1 (configuration not stated) [PRIMAQUINE] | – | – | – | – | – | – | – | – | – | – | – | – | MIC50 (Escherichia coli): 65 µg/mL (≈ 251 µM); MIC50 (Staphylococcus aureus [13]): 70 µg/mL (≈ 270 µM); MIC50 (Bacillus cereus): 70 µg/mL (≈ 270 µM); MIC50 (Pseudomonas aeruginosa [14]): 65 µg/mL (≈ 251 µM); MIC50 (Candida albicans): 350 µg/mL (≈ 1350 µM); MIC50 (Enterococcus faecalis [15]): > 100 µg/mL; MIC50 (Staphylococcus aureus [16]): 70 µg/mL (≈ 270 µM); MIC50 (Pseudomonas aeruginosa [17]): 70 µg/mL (≈ 270 µM); MIC50 (Pseudomonas aeruginosa [18]): 70 µg/mL (≈ 270 µM); MIC50 (Bacillus pumilus): 70 µg/mL (≈ 270 µM); MIC50 (Staphylococcus aureus [19]): 70 µg/mL (≈ 270 µM); MIC50 (Staphylococcus aureus [20]): 60 µg/mL (≈ 231 µM); MIC50 (Bacillus spizizenii): 80 µg/mL (≈ 308 µM); MIC50 (Staphylococcus aureus [21]): 70 µg/mL (≈ 270 µM); MIC50 (Enterococcus faecalis [22]): > 100 µg/mL |
| COc1cc(NC(C)CCCNC(=O)Nc2ccc(O)cc2)c2ncccc2c1 (configuration not stated) | 49.9 | 95.5 | 94.5 | 34 | 54 | 23 | 5.2 | 57 | 70 | 21 | 21 | 30 | – |
| COc1cc(NC(C)CCCNC(=O)NNC(=O)Nc2ccc(Cl)cc2)c2ncccc2c1 (configuration not stated) | 39 | 97.6 | 100 | 63 | 42.1 | 108 | 0.18 | ≥ 250 | 120 | 58 | 186 | 48 | – |
| COc1cc(NC(C)CCCNC(=O)NNC(=O)Nc2cccc(F)c2)c2ncccc2c1 (configuration not stated) | 67.4 | 75.7 | 100 | 50 | 58.2 | 98 | 0.15 | 69 | > 250 | 108 | ≥ 250 | 9.5 | IC50 [3]: 40 µM |
| COc1cc(NC(C)CCCNC(=O)NNC(=O)Nc2ccc(O)cc2)c2ncccc2c1 (configuration not stated) | 33.4 | 99.3 | 100 | > 100 | 61.9 | 111 | 2.6 | 142 | 85 | 95 | 104 | > 100 | – |
| COc1cc(NC(C)CCCNC(=O)Nc2ccc(Cl)cc2)c2ncccc2c1 (configuration not stated) | 21.6 | 24 | 37 | 34 | 81.9 | 24 | 12 | 22 | 18 | 19 | 24 | 28 | – |
| COc1cc(NC(C)CCCNC(=O)NNC(=O)Nc2cc(C(F)(F)F)cc(C(F)(F)F)c2)c2ncccc2c1 (configuration not stated) | 33.9 | 86.8 | 88 | 18 | 39.9 | 13 | 2.4 | 20 | 17 | 18 | 22 | 16 | – |
| COc1cc(NC(C)CCCNC(=O)NNC(=O)Nc2cccc(O)c2)c2ncccc2c1 (configuration not stated) | 41.6 | 96.5 | 100 | > 100 | 52.2 | 143 | 1.1 | 129 | 180 | 160 | 85 | 17 | – |
